Shown are actives, neighbours in structure and some others; about 2.7% of the full set was active somewhere.
ABHD4 inh: ABHD4 inhibitors, primary screen, biochemical, fluorescence polarization, mouse; 370,000 tested, 0.54% active; purified mABHD4, FP-Rh probe fluorescence polarization; (Lyso)-N-acylphosphatidylethanolamine lipase (Mus musculus), Q8VD66; inhibition, % at 8.92 µM;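 active = inhibition exceeding the mean over every tested compound plus 3 SD, cut at about 30% in these data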;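 also: 0% = plate median of compound wells and 100% = S159A mutant with DMSO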
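Assay system: wild-type mouse ABHD4 protein; compound: single nominal dose of 8.92 µM, 0.89% DMSO final; schedule: 45 min + 60 min at 25 °C; measured by: FP readout, ex 525 nm / em 598 nm; evaluation: % inhibition of FP-Rh probe binding versus controls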
HTRA1 inhibitor: HTRA1 serine protease inhibitors, primary screen, biochemical, fluorescence polarization, HTS | Q92743 | recombinant HTRA1, FP-rhodamine activity-based probe | inhibition, % at 5.96 µM | 340,000 tested, 0.5% active | AID 504803, 2011; in the data active = inhibition above about 36%;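 also: 0% = enzyme with DMSO and 100% = wells lacking enzyme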
PRMT1 inh: PRMT1 methyltransferase inhibitors, primary screen, biochemical, fluorescence polarization; Protein arginine N-methyltransferase 1 (Homo sapiens), Q99873; recombinant PRMT1, activity-based probe fluorescence polarization; AID 652257, 2013; 370,000 tested, 1.3% active; inhibition, % at 2.79 µM;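 active = inhibition above about 21% made by adding two undisclosed values, limit read from the data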
SIAE inh: human SIAE inhibitors, primary screen, biochemical, fluorescence polarization, FP-Rh probe, 1536-well HTS; Sialate O-acetylesterase (Homo sapiens), Q9HAT2; SIAE FP-Rh probe binding; inhibition, % at 9.66 µM; AID 1053197, 2014; 370,000 tested, 0.69% active;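 active = inhibition above a cutoff: mean of compounds within the control limits plus 3 SD of those, cut at about 17% in these data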;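 also: 0% = plate median of compound wells and 100% = probe without SIAE protein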
Target sequence (Q9HAT2 whole entry, looked up): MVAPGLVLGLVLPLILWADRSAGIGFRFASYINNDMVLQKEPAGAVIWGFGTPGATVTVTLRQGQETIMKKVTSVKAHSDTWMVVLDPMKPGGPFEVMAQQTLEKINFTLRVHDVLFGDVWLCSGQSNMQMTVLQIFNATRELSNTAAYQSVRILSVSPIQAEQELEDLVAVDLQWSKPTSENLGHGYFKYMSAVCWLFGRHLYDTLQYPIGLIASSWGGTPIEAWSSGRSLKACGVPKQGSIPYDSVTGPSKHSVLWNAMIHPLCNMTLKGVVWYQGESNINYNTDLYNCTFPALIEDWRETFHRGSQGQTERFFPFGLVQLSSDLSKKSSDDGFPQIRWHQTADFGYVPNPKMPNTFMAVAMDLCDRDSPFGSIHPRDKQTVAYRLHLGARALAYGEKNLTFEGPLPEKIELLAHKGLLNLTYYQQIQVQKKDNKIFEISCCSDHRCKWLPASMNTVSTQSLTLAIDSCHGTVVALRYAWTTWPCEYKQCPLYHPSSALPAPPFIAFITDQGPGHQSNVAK
TCR-CD3 inh: inhibitors of human TCR-CD3 interaction, primary screen, biochemical, fluorescence, TAMRA-labeled TCR probe; T-cell receptor (TCR); inhibition, % at 9.4 µM; 360,000 tested, 0.37% active; AID 651800, 2012; in the data active = inhibition above about 19%;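 also: recombinant mutant TCR 2C K166C tagged with TAMRA read by polarization; 0% = receptor in buffer alone and 100% = receptor with positive control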
PRMT1 inh conf: PRMT1 methyltransferase inhibitors, confirmation, biochemical, fluorescence polarization, triplicate; shares compounds with PRMT1 inh; AID 687036, 2013; recombinant His-PRMT1, activity-based probe fluorescence polarization; 3,300 tested, 42% active; inhibition, % at 2.79 µM;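 active = mean inhibition across replicates above the hit cutoff derived for the earlier primary screen, cut at about 22% in these data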
* marks the source's active call; other numbers are inactive results; nt = no result given.

SMILES	ABHD4 inh	HTRA1 inhibitor	PRMT1 inh	SIAE inh	TCR-CD3 inh	PRMT1 inh conf
Cc1ccc(S(=O)(=O)Nc2cccnc2Oc2ccc(Cl)cc2)cc1	-7.2	-1.1	5.4	-3.2	-8.6	nt
COc1ccc(N=c2ssnc2Cl)cc1	nt	6.3	nt	nt	nt	nt
Cc1ccccc1C(=O)NNC(=S)NC(=O)c1ccc(Cl)cc1Cl	4.2	10.2	8.4	4.3	1.5	nt
Oc1ccc(Cl)cc1/C=C/c1ccc2cccc(O)c2n1	-9.8	5.3	-2.1	8.3	-1.7	nt
Nc1cccnc1Sc1cc(Cl)cc(Cl)c1	1.0	-5.6	61.9*	-6.2	8.0	2.6
COc1ccccc1NC(=S)N(CCCN1CCOCC1)Cc1cccs1	-0.7	-0.6	-2.8	-2.7	2.0	nt
O=c1[nH]c2cc3c(cc2cc1CN(Cc1cccnc1)Cc1nnnn1Cc1ccco1)OCCO3	12.2	0.3	34.9*	6.9	15.6	26.5*
Cc1cc(S(=O)(=O)Nc2ccc(C(=O)NCCN3CCOCC3)cc2)ccc1F	-9.9	2.2	-2.7	6.7	2.8	nt
CCN(C(=O)CN1CCCc2cc(C)ccc21)c1c(N)n(Cc2ccccc2)c(=O)[nH]c1=O	-39.3	-2.4	29.9*	-4.3	-20.7	12.3
Cc1nc2sc(C(c3ccco3)N3CCN(c4cccc(Cl)c4)CC3)c(O)n2n1 (stereo not given)	18.1	-0.5	65.0*	-2.0	3.0	0.9
COc1ccc(C/C(N)=N/OC(=O)CCc2ccccc2)cc1	0.1	-1.6	-2.7	-2.1	7.0	nt
CCCCCCC(=O)N(O)C1CC(=O)N(c2ccc(C)cc2)C1=O (stereo not given)	4.1	-14.7	87.3*	1.3	-3.9	90.9*
O=[N+]([O-])c1ccccc1CNCCCCCO	1.5	-4.6	-0.8	2.0	-3.5	nt
COc1ccc(N2C(=O)CC(N3CCCC4CCCCC43)C2=O)cc1 (stereo not given)	3.7	0.1	52.5*	2.9	-1.4	3.2
CC(C)c1ccccc1NC(=O)COC(=O)C1(C)CC1(Cl)Cl (stereo not given)	2.9	-1.4	-0.1	2.3	4.6	nt
COc1cc(/C=C2/SC(=S)N(c3c(C)n(C)n(-c4ccccc4)c3=O)C2=O)ccc1O	-98.5	-119.6	4.1	-133.3	-67.8	nt
CC1CN(C(=O)CCC(=O)NCc2ccccc2)c2ccccc2O1 (stereo not given)	5.4	-0.7	1.8	4.8	-5.7	nt
CN(C)CCC(=O)c1ccc2c(c1)OCO2	4.7	8.7	35.8*	-5.3	3.4	18.2
COc1ccccc1OS(=O)(=O)c1ccc(NC(C)=O)cc1	-1.4	-1.7	-2.1	-0.9	-2.5	nt
COc1cc(/C=C/C(=O)c2ccc(NS(=O)(=O)c3ccc(C)cc3)cc2)ccc1OC(F)F	14.0	-51.5	-0.6	-26.1	0.2	nt
C=CCn1cccc(/C=C/C(=O)c2ccc(C(C)(C)C)cc2)c1=S	1.3	-28.8	26.6*	-9.5	0.2	0.6
Cc1cccc(OC(C)C(=O)N2CCN(Cc3ccc4c(c3)OCO4)CC2)c1 (stereo not given)	5.7	4.0	0.0	-1.6	-3.9	nt
O=C(NC1CCCN(Cc2ccc(Cl)cc2)C1)c1ccoc1 (stereo not given)	3.1	-1.2	-2.0	-2.3	2.2	nt
O=C(O)CCc1ccc(-c2ccccc2)n1Cc1ccco1	7.2	-8.9	33.0*	-3.4	-6.9	5.1
O=C(Oc1c(CN2CCOCC2)cc(Cl)c2cccnc12)c1ccc(F)cc1	5.9	30.1	-0.3	3.7	6.6	nt
SMILES	ABHD4 inh	HTRA1 inhibitor	PRMT1 inh	SIAE inh	TCR-CD3 inh	PRMT1 inh conf
O=C(O)CCSCC(=O)c1ccc2c(c1)OCCO2	-0.7	4.7	32.2*	4.0	0.3	4.1
COC(=O)c1ccc(Sc2ccc(C)cc2)c(N)c1	5.1	-11.9	0.5	5.3	1.7	nt
Cc1cc(C)c2c(N)c(S(=O)c3ccc(C(C)(C)C)cc3)sc2n1 (stereo not given)	7.8	-7.3	32.9*	-1.2	-2.7	1.6
COc1ccc(C(=S)N2CCCCCC2)cc1	-12.4	-6.7	25.5*	-9.6	4.6	13.1
Cc1ccc2[nH]c(=O)c(CN(CCc3ccccc3)C(c3nnnn3Cc3ccco3)C(C)C)cc2c1 (stereo not given)	6.2	-83.6	27.0*	-9.6	-10.8	11.8
O=C1C(O)=CC(=C(c2ccccc2)c2ccccc2)c2ccccc21	25.9	14.3	41.8*	8.0	0.4	6.8
CC[C@@]1(O)C(=O)OCc2c1cc1n(c2=O)Cc2cc3c(N)cccc3nc2-1	19.5	-6.1	2.2	4.2	7.4	nt
O=c1c2c(-c3ccco3)csc2nc(SCc2cn3cccnc3n2)n1-c1ccccc1	2.3	-3.4	36.6*	-6.3	10.2	0.7
COc1cccc(/C=N/n2c(COc3ccccc3)n[nH]c2=S)c1OC	-15.4	-5.3	26.8*	4.2	-9.6	7.9
CC[C@@]1(O)C(=O)OCc2c1cc1n(c2=O)Cc2cc3c(CN(C)C)c(O)ccc3nc2-1	12.3	7.3	106.8*	11.8	13.2	108.8*
COc1ccc(Nc2nc3ccc(OC)cc3s2)cc1	10.2	-2.0	-1.1	3.2	-1.6	nt
N#C/C(=C\c1ccc([N+](=O)[O-])o1)C(=O)Nc1ccc(F)cc1	18.1	19.2	30.7*	-1.6	2.9	11.1
Cn1cnnc1SCC(=O)Nc1ncc([N+](=O)[O-])s1	13.0	-1.1	6.6	-6.1	5.1	nt
CC1=CC(=O)C(Sc2ccc(C)cc2)=CC1=O	23.3	-4.1	87.7*	3.0	-0.6	95.0*
COc1c(C)cc(C(O)c2ncc(-c3ccccc3F)[nH]2)cc1C (stereo not given)	-1.2	nt	-2.2	4.4	-7.5	nt
CC(=O)N1CCC2(CC1)C/C(=N\NC(=S)Nc1ccccc1F)c1cc(O)ccc1O2	7.5	5.9	10.1	10.6	-8.6	nt
COc1cccc(-c2cc(C(=O)NCc3ccco3)c3ccccc3n2)c1	-7.0	-25.8	-0.7	-0.8	6.6	nt
C=CCc1c(O)nc(SCC(=O)c2ccccc2)[nH]c1=O	2.7	6.6	46.0*	3.3	1.0	57.5*
CC/C(=C/c1sc2ccccc2[n+]1CC)SC	10.0	0.7	66.4*	-1.7	1.7	7.4
CC1CCCCC1NC(=O)CN1C(=O)c2ccccc2S1(=O)=O (stereo not given)	10.3	-5.5	1.0	1.4	1.6	nt
COc1ccccc1CN(Cc1cc2cc3c(cc2[nH]c1=O)OCCO3)Cc1nnnn1Cc1ccco1	5.6	1.8	35.9*	4.8	3.5	2.1
CC(=O)c1sc(N/N=C/c2cccc(O)c2)nc1C	7.8	0.0	-3.4	0.8	-0.3	nt
O=C1/C(=C/c2cccnc2)Sc2ccccc21	-6.5	-3.9	46.5*	-10.8	-14.8	11.9
COc1cc(OC)cc(C(C)c2ccc(-c3ccccc3)cc2)c1 (stereo not given)	-5.7	nt	2.7	9.1	nt	nt
CC1(C)C2CC[C@]3(C)C(CC=C4[C@@H]5C[C@@](C)(CO)[C@@H](O)C[C@]56C[C@@H](OC6=O)[C@]43C)[C@@]2(C)CC[C@@H]1O (stereo not given in full)	2.2	-0.7	3.2	-0.8	6.4	nt

Screening results: PubChem BioAssay, The Scripps Research Institute Molecular Screening Center
